Test [1] deals with Mus musculus. In words: Antiinflammatory activity in C57BL/6J mouse model of LPS-induced acute lung injury assessed as reduction in IL-6 production in serum at 20 mg/kg, po administered 30 mins prior to LPS treatment and measured after 6 hrs. It is filed as functional, organism-based. As to conditions: time 6.5 hrs. In a few lines: (§1)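 Mice dosed orally 30 min before intratracheal LPS at 5 mg/kg; sham mice received a similar volume of saline. Animals sacrificed 6 h after LPS, and blood and BALF collected. TNF-α and IL-6 measured in serum and in BALF. Mean ± SEM, n = 8, compared with the LPS-only group.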

Test [2] has as its system J774.A1. The test can be described thus: Antiinflammatory activity in mouse J774.A1 cells assessed as decrease in LPS-induced TNF-alpha secretion at 20 uM preincubated for 30 mins followed by LPS stimulation and measured after 24 hrs by ELISA. On the set-up: scale not given: the % may be the effect or the level left. The format is functional. Conditions: time 24.5 hrs. In outline: (§2)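 J774A.1 macrophages pretreated 30 min with 20 μM compound, DMSO as negative control. Cells then stimulated with LPS at 0.5 μg/mL for 24 h. IL-6 and TNF-α in the culture medium measured by ELISA.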
For orientation: ELISA stands for enzyme-linked immunosorbent assay.

The test system of test [3] is J774.A1. In words: Antiinflammatory activity in mouse J774.A1 cells assessed as decrease in LPS-induced IL-6 secretion preincubated for 30 mins followed by LPS stimulation and measured after 24 hrs by ELISA. The format is functional, cell-based. In a few lines: (§3)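 J774A.1 cells pretreated 30 min across a concentration range, then challenged with LPS at 0.5 μg/mL for 24 h. Secreted IL-6 or TNF-α measured in the medium by ELISA, and IC50 taken from dose–response. Mean ± SEM of 3 independent experiments.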

Test [4] has as its system Mus musculus. In words: Antiinflammatory activity in C57BL/6J mouse model of LPS-induced acute lung injury assessed as reduction in alveolar septa thickness at 20 mg/kg, po administered 30 mins prior to LPS treatment and measured after 6 hrs by H and E staining based assay. It is filed as functional, organism-based. As to conditions: time 6.5 hrs. In a few lines: (§4)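 Oral pretreatment 30 min before intratracheal LPS at 5 mg/kg, with a saline sham group. Lungs harvested 6 h later. H&E-stained sections scored for alveolar septal thickness, pulmonary congestion, inflammatory infiltration and tissue destruction.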

The subject of test [5] is J774.A1. In words: Antiinflammatory activity in mouse J774.A1 cells assessed as decrease in LPS-induced IL-6 secretion at 20 uM preincubated for 30 mins followed by LPS stimulation and measured after 24 hrs by ELISA. It is filed as functional. On the set-up: scale not given: the % may be the effect or the level left. As to conditions: time 24.5 hrs. In outline: as §2
Test [6] deals with J774.A1. In words: Antiinflammatory activity in mouse J774.A1 cells assessed as decrease in LPS-induced TNF-alpha secretion preincubated for 30 mins followed by LPS stimulation and measured after 24 hrs by ELISA. It is filed as functional, cell-based. In a few lines: as §3
Test [7] concerns Mus musculus. The test can be described thus: Antiinflammatory activity in C57BL/6J mouse model of LPS-induced acute lung injury assessed as reduction in […] infiltration at 20 mg/kg, po administered 30 mins prior to LPS treatment and measured after 6 hrs by F4/80 antibody staining based assay. It is filed as functional, organism-based. Conditions: time 6.5 hrs. In a few lines:
(§5)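 Oral pretreatment 30 min before intratracheal LPS at 5 mg/kg, with a saline sham group. Lungs taken at 6 h. Sections immunostained for F4/80 (macrophage marker) or for p-p65, counterstained with hematoxylin. Percentage of positive cells assessed.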

The subject of test [8] is Mus musculus. In words: Antiinflammatory activity in C57BL/6J mouse model of LPS-induced acute lung injury assessed as reduction in TNF-alpha production in BALF at 20 mg/kg, po administered 30 mins prior to LPS treatment and measured after 6 hrs. The format is functional, organism-based. As to conditions: time 6.5 hrs. In outline:
as §1

Test [9] deals with Mus musculus. The test can be described thus: Antiinflammatory activity in C57BL/6J mouse model of LPS-induced acute lung injury assessed as reduction in tissue destruction at 20 mg/kg, po administered 30 mins prior to LPS treatment and measured after 6 hrs by H and E staining based assay. The format is functional, organism-based. Conditions: time 6.5 hrs. In outline: as §4

Test [10] concerns Mus musculus. The test can be described thus: Antiinflammatory activity in C57BL/6J mouse model of LPS-induced acute lung injury assessed as reduction in pulmonary congestion at 20 mg/kg, po administered 30 mins prior to LPS treatment and measured after 6 hrs by H and E staining based assay. It is filed as functional, organism-based. Conditions: time 6.5 hrs. In outline: as §4

Test [11] relates to Mus musculus. The test can be described thus: Antiinflammatory activity in C57BL/6J mouse model of LPS-induced acute lung injury assessed as reduction in p-p65 level at 20 mg/kg, po administered 30 mins prior to LPS treatment and measured after 6 hrs by immunohistochemical analysis. It is filed as functional, organism-based. Conditions: time 6.5 hrs. In outline:
as §5

In test [12] the test system is Mus musculus. In words: Antiinflammatory activity in C57BL/6J mouse model of LPS-induced acute lung injury assessed as reduction in neutrophil count in BALF at 20 mg/kg, po administered 30 mins prior to LPS treatment and measured after 6 hrs by Wright and Giemsa staining based analysis. It is filed as functional, organism-based. As to conditions: time 6.5 hrs. In outline: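 Oral dosing 30 min before intratracheal LPS at 5 mg/kg, with a saline sham group. BALF collected at 6 h and neutrophils counted by Wright-Giemsa staining, given relative to control. Mean ± SEM, n = 8.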

Test [13] concerns Mus musculus. In words: Antiinflammatory activity in C57BL/6J mouse model of LPS-induced acute lung injury assessed as reduction in TNF-alpha production in serum at 20 mg/kg, po administered 30 mins prior to LPS treatment and measured after 6 hrs. As to conditions: time 6.5 hrs. It is filed as functional, organism-based. In outline:
as §1

The subject of test [14] is Mus musculus. The test can be described thus: Antiinflammatory activity in C57BL/6J mouse model of LPS-induced acute lung injury assessed as reduction in IL-6 production in BALF at 20 mg/kg, po administered 30 mins prior to LPS treatment and measured after 6 hrs. The format is functional, organism-based. Conditions: time 6.5 hrs. In a few lines: as §1
The subject of test [15] is Mus musculus. In words: Antiinflammatory activity in C57BL/6J mouse model of LPS-induced acute lung injury assessed as reduction in inflammatory infiltration at 20 mg/kg, po administered 30 mins prior to LPS treatment and measured after 6 hrs by H and E staining based assay. The format is functional, organism-based. As to conditions: time 6.5 hrs. In outline: as §4

In general, IC50 refers to the concentration at which inhibition is half-maximal.

SMILES strings stand for the structures. Activity calls are given as the source filed them. The rule behind the calls is not given here.

Regarding `CCN1CCN(c2ccc(S(=O)(=O)Cc3cccc(OC)c3)cc2[N+](=O)[O-])CC1`, the result in the test with Mus musculus [1], in the test on Mus musculus [4], in the test with J774.A1 [6] (time 24.5 hrs), in the test with Mus musculus [7], with Mus musculus [8] and in the test on Mus musculus [9] was Active. The outcome with Mus musculus [10], in the test on Mus musculus [11], with Mus musculus [12], in the test with Mus musculus [13], in the test on Mus musculus [14] and in the test with Mus musculus [15] was Active. Further, the Activity with J774.A1 [2] is 33.13%; in the test on J774.A1 [3] (time 24.5 hrs), “Dose-Dependent Effect”; with J774.A1 [5], 63.29%. In addition, the results for the 50% inhibitory concentration (IC50) in the test with J774.A1 [3] and in the test on J774.A1 [6] were 5.66 µM and 19.6 µM, respectively.

Source of the values: ChEMBL document CHEMBL5223148, “Design, synthesis, and bioactivity evaluation of novel 1-(4-(benzylsulfonyl)-2-nitrophenyl) derivatives as potential anti-inflammatory agents against LPS-induced acute lung injury” (Bioorg Med Chem Lett, 2023).
